Assay results taken from ChEMBL document CHEMBL1156711, “Synthesis and cytotoxicity evaluation of some benzimidazole-4,7-diones as bioreductive anticancer agents” (Eur J Med Chem, 2008).

Experiments:
HT-29 [1] = test: Cytotoxicity against human HT29 cells after 72 hrs by MTT assay; type: functional, cell-based; details: HT-29, 72 h
How it was run: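 HT29 grown in DMEM with 10% FBS and 2 mM L-glutamine at 37 °C, 5% CO2. Seeded at 3000 cells/well and treated 24 h later; vehicle 0.1% DMSO in PBS. MTT 0.5 mg/mL for 3 h, DMSO solubilization, OD 550 nm, triplicates, corrected for MTT blank and normalized to untreated. IC50 by Chou–Talalay median-effect plot.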

HT-29 [2] = test: Cytotoxicity against human HT29 cells after 72 hrs by MTT assay in presence of 2 uM dicoumarol; type: functional, cell-based; details: HT-29, 72 h

Row | SMILES | IC50 (HT-29 [1]) [nM] | IC50 (HT-29 [2]) [nM]
1 | CO[C@@]12[C@H](COC(N)=O)C3=C(C(=O)C(C)=C(N)C3=O)N1C[C@@H]1N[C@@H]12 [MITOMYCIN] | 900 | 2100
2 | CC1=C(C)C(=O)c2c(nc(CC(C)(C)[N+](=O)[O-])n2C)C1=O | > 100000 | –
